# High-throughput results (PubChem)
# Bfl-1 A1 inh – caspase 3/7 activation in MEF A1-2A-BIM cells, primary screen, A1 inhibitor project, cell-based, luminescence, HTS; caspase activation, % (concentration not given with the values); Caspase-Glo 3/7 luminescence, 3 h; percent of clofoctol response, vehicle zero; 0.066% of 330,000 active;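 active = over half of replicate activation scores above 10%, or exactly half above 10 with the replicate mean above 10; inconclusive = replicate mean below 10 yet half the replicates above 10; inactive = over half of replicates below 10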
# H9c2 TAG inh – inhibitors of triacylglycerol accumulation, primary screen, cell-based, uHTS, fluorescence, H9c2; H9c2 cells, Nile Red lipid (TAG) fluorescence; cells loaded with 200 µM oleic acid; inhibition, % at 12.5 µM; 0.66% of 230,000 active; AID 651582, 2012;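 active = pattern-corrected inhibition of lipid staining of at least 50% with the nuclear-stain viability signal not falling by more than 50%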;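 also: 0% = DMSO wells and 100% = triacsin C control wells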
# SR-BI HDL uptake – inhibitors of SR-BI mediated HDL lipid uptake, primary screen, ldlA[mSR-BI] cells, fluorescence, single point; ldlA[mSR-BI] CHO cells, DiI-HDL uptake fluorescence, 3 h; inhibition, % at 12.5 µM; 0.96% of 320,000 active; AID 488896, 2010;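 active = mean replicate inhibition of at least 70% and a set share of replicates each scoring 70 or more; inconclusive = meets just one of the two criteria; inactive = fails both criteria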;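 also: 0% = median of neutral control wells and 100% = median of positive control wells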
# Target sequence (Q61009 whole entry, looked up): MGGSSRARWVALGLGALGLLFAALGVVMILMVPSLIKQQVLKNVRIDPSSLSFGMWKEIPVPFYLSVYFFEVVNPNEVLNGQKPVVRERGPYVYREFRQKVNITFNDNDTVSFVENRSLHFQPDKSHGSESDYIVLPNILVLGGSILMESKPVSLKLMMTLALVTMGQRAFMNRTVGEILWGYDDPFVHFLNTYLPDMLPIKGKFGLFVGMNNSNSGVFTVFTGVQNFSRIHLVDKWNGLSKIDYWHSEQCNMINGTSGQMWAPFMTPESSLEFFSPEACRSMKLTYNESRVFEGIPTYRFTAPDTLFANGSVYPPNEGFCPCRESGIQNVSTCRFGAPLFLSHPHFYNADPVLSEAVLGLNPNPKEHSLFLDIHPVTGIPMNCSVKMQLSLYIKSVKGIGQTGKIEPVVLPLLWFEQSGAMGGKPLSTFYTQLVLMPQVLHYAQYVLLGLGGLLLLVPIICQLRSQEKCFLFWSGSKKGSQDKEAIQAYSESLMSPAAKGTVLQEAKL
# Vif imaging – HIV Vif self-association inhibitors, primary screen, imaging, HEK293T, single point; HEK293T cells, Vif self-association by quenched fluorescence, 24 h; inhibition, % at 7.49 µM; 0.35% of 340,000 active; in the data active = inhibition above about 50%, passing the limit was not always enough; inconclusive = no clear call, values can overlap the other calls; inactive = below about 31%
# SR-BI DiI-HDL act – activators of SR-BI mediated DiI-HDL uptake, primary screen, ldlA[mSR-BI] CHO cells, DiI fluorescence; 0.096% of 320,000 active; 3 h; 100 = double the neutral-control signal; activation, % at 12.5 µM; AID 504775, 2011;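 active = mean replicate activation of at least 60% and every replicate at or above 60%; inconclusive = mean or all-replicate condition met, but not both; inactive = mean below 60% and not all replicates reaching 60%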;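 also: 0% = median plate neutral-control signal and 100% = twice that signal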
#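 Assay system: LDL receptor-deficient CHO ldlA cells overexpressing murine SR-BI / Medium: BSA-supplemented, HEPES-buffered Ham's F12, pH 7.4 / Probe or stimulus: DiI-labelled HDL at 10 µg/mL final / Timing: compound with DiI-HDL co-incubation, 3 h at 37 °C / Technique: bottom-read cell fluorescence after medium removal, ex 550/em 595 nm / Measure: HDL uptake via cellular fluorescence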
# TAG conf – triacylglycerol accumulation inhibitors, retest, confirmation, cell-based, single concentration, Nile Red fluorescence, H9c2. shares compounds with H9c2 TAG inh. H9c2 lipid accumulation; cells loaded with 200 µM oleic acid. inhibition, % at 12.5 µM. 71% of 990 active. AID 651629, 2012;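 active = mean inhibition across replicates of 40% or more; inactive = mean inhibition below 40%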;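 also: plate controls were DMSO only wells for no effect and Triacsin C treated wells for full effect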
# * = called active by the depositor; ? = inconclusive; . = no result shown. The list is not random: actives were taken first. Their share in the collection is about 1.6%.
SMILES,Bfl-1 A1 inh,H9c2 TAG inh,SR-BI HDL uptake,Vif imaging,SR-BI DiI-HDL act,TAG conf
CC(C)n1ncc2c(C(=O)N3CCN(c4ccccc4)CC3)cc(-c3ccccc3)nc21,0,3,-1,-2,1,.
C[C@H](CO)N1C[C@H](C)[C@@H](CN(C)Cc2ccc(C(=O)Nc3ccccc3N)cc2)Oc2c(NC(=O)C3CCCCC3)cccc2C1=O,0,3,-11,-1,11,.
Cc1nn2c(N3CCN(C)CC3)c3c(nc2c1-c1ccccc1)CCCC3,0,58*,.,14,.,45*
CCN1/C(=C/c2ccc3cc(C)ccc3[n+]2CC)Sc2ccccc21,-1,.,62,12,-62,.
N#C/C(=C\Nc1ccc2cn[nH]c2c1)c1nc(-c2ccc(Cl)cc2)cs1,-1,78*,?,-4,-72,83*
N#CC1=C(SCC(=O)c2ccc(Br)cc2)NC2=C(C(=O)CCC2)C1c1ccco1 (configuration not stated),1,57*,.,-4,.,40
COc1ccc(NC(=O)c2cc3ccccc3o2)cc1S(=O)(=O)N1CCCCC1,1,-22,40,-14,-40,.
COc1ccc(OC)c2c1sc(=NC(=O)C(C)C)n2C,2,8,-3,.,3,.
CC(NC(=O)CCn1ccc2cc(S(=O)(=O)N3CCCC3)ccc21)c1ccccc1 (configuration not stated),1,.,22,-1,-22,.
O=C(Nc1nc2nc(-c3ccccc3)cc(-c3ccccc3)n2n1)c1ccco1,0,64*,35,.,-35,31
COc1ccc(CC(N)c2csc(NC(=O)NCc3ccccc3)n2)cc1 (configuration not stated),.,53*,.,-3,.,42*
COc1ccc(NC(=O)N(C)[C@H]2C[C@H]3c4[nH]c5ccc(-c6ccc7c(c6)OCO7)cc5c4CCN3C[C@H]2[C@H](C)O)cc1,.,60*,.,-1,.,66*
CCOC(=O)c1cc(NC(=O)c2ccccc2)c(=O)n2c1oc1ccccc12,0,19,1,-12,-1,.
CC1CC(C)CN(CCCNC(=O)CN2C(=O)COc3ccc(S(=O)(=O)N4CCOCC4)cc32)C1 (configuration not stated),1,.,-43,-3,43,.
CC(C)(C)c1cc(NC(=O)C2(C)CCN2C(=O)C2(c3ccccc3)CC2)no1 (configuration not stated),.,23,.,2,.,.
O=C(NCC1CC1)c1onc(CSc2ccncc2)c1C(=O)NCC1CC1,1,50*,2,0,6,32
COc1ccc(C(C(=O)NC(C)(C)C)N(Cc2cccs2)C(=O)CCC(=O)Nc2cc(C)on2)cc1 (configuration not stated),-1,70*,19,-8,-19,49*
COc1cccc(N2CCN(C(=O)CN(C)S(=O)(=O)c3ccc4c(c3)c(=O)n(C)c(=O)n4C)CC2)c1,2,0,-4,-10,4,.
CNC(=S)N/N=C(\C)c1ccc(Cl)c(Cl)c1,1,9,39,5,-39,.
COc1cccc2sc(Nc3nc(-c4cc5ccccc5oc4=O)cs3)nc12,0,58*,53,-2,-53,87*
CC1(C(=O)NCc2ccccc2)Cc2c(-c3cccc(C(N)=O)c3)ccnc2O1 (configuration not stated),.,55*,.,-9,.,60*
Cc1cc(C(=O)CC#N)c(C)n1-c1ccc(OC(F)F)cc1,0,-2,-9,-4,9,.
C=CCc1c(C)nc(-c2ccccc2)nc1N/N=C/c1ccncc1,-1,65*,69,-9,-69,28
C1CCN(Cc2nnnn2CC2CCCO2)CC1 (configuration not stated),-2,-9,-5,6,5,.
CCCCNC(=O)c1onc(CSc2ccncc2)c1C(=O)NCCCC,1,-4,-6,-2,-3,.
SMILES,Bfl-1 A1 inh,H9c2 TAG inh,SR-BI HDL uptake,Vif imaging,SR-BI DiI-HDL act,TAG conf
CCCCc1nc2cc(C(=O)N(C)C3CCOCC3)ccc2o1,-4,-9,-12,1,12,.
COc1ccc(N=C2C(=Nc3ccc(OC)cc3)N(c3ccc(OC)cc3)C(=S)N2C(=O)c2ccc(OC)cc2)cc1,-1,54*,53,-15,-53,99*
Cc1cccc(C(=O)N[C@H](C(=O)Nc2ncc(C)s2)C(C)C)c1,0,65*,1,5,-1,93*
CCCCNC(=O)C1(C)CCN1C(=O)c1oc2ccccc2c1C (configuration not stated),.,122,.,-4,.,.
S=C(NC1CCCCC1)N1CCc2ccccc2C1,1,.,0,-11,0,.
O=C(c1ccc(F)cc1F)N1CCCN(c2nc(-c3ccccc3)ns2)CC1,0,75*,5,-5,-5,2
O=[N+]([O-])c1ccc(Nc2nc(N/N=C\c3ccc4c(c3)OCO4)nc(N3CCCCC3)n2)cc1,0,66*,62,-2,-62,37
O=C1CCCC2=C1C1(CCCC1)N=C(Nc1nc3cc(-c4ccccc4)ccc3o1)N2,.,62*,.,.,.,71*
Fc1cccc(Nc2nc(-c3ccncc3)nc3ccccc23)c1,0,69*,66,1,-66,63*
Nc1c(-c2ccccn2)cnn1-c1nc(-c2ccc(F)cc2)cs1,0,-9,66,-3,-66,.
O=C(CSc1nc(Nc2ccccc2)nc(N2CCOCC2)n1)N1CCCC1,0,71*,13,28,-13,41*
NC(=O)c1cccc(-c2ccnc3c2CC(C(=O)NCc2ccccc2)O3)c1 (configuration not stated),.,50*,.,36,.,54*
COc1cc(OC)c(C(=O)N(CCc2ccccc2)Cc2ccccc2)cc1OC,-1,-15,19,.,-19,.
